Laboratory results reported in ChEMBL document CHEMBL1134661, “N-Benzylpolyamines as vectors of boron and fluorine for cancer therapy and imaging: synthesis and biological evaluation” (J Med Chem, 2001).
pIC50: −log10 of the molar value. Values joined by “and” are separate entries in the source; they are usually repeats but may differ in a detail not shown here. Equal entries are not always repeated.

Experiments:
[1] = test system: CHO-MG; assay: Compound was tested for accumulation in CHO-MG cells by HPLC at 250 uM dose; assay type: functional, Cricetulus griseus
How it was run: (§1)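 CHO or polyamine-transport-deficient CHO-MG cells (proline 2 µg/mL added for CHO-MG), RPMI 1640 with 10% FCS, 37 °C, 5% CO2; seeded at 5 × 10⁴ cells/mL, derivative added 24 h later for 24 h; trypsin/EDTA harvest, three PBS washes, sonication in 0.2 N perchloric acid; derivative measured by ion-pair reversed-phase HPLC with o-phthalaldehyde/N-acetylcysteine fluorescence; per mg protein (Folin); mean ± SD.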

[2] = test system: 3LL cell line; assay: accumulation of compound in 3LL cells was measured without DFMO by HPLC at 250 uM dose; assay type: functional, Mus musculus
How it was run: (§2)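 3LL cells exposed 24 h to derivative, BSH or BPA, with or without prior 24 h incubation with 5 mM DFMO; intracellular drug measured by ion-pair reversed-phase HPLC with o-phthalaldehyde fluorescence, or cellular boron by ICP-AES, per mg protein; mean ± SD; Student's t-test, p < 0.01.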

[3] = test system: CHO; assay: Compound was tested for accumulation in CHO cells by HPLC at 250 uM dose; assay type: functional, Cricetulus griseus; how it was run: as §1
[4] = test system: 3LL cell line; assay: accumulation of compound in 3LL cells was measured with DFMO by HPLC at 250 uM dose; assay type: functional, Mus musculus; how it was run: as §2
[5] = test system: 3LL cell line; assay: accumulation of compound in 3LL cells was measured without DFMO by ICP-AES at 50 uM dose; assay type: functional, Mus musculus; how it was run: as §2
[6] = test system: 3LL cell line; assay: Effect on the growth of 3LL cells by DFMO pretreatment at 48 hr incubation; assay type: functional, cell-based; conditions: Mus musculus
How it was run: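 3LL cells given 5 mM DFMO 24 h after seeding for a 24 h preincubation, then 48 h with spermidine or derivative; MTT readout; growth expressed relative to cells treated with DFMO only; mean ± SEM.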

[7] = test system: 3LL cell line; assay: accumulation of compound in 3LL cells was measured with DFMO by ICP-AES at 50 uM dose; assay type: functional, Mus musculus; how it was run: as §2
[8] = target: Nucleic Acid; assay: (§3) DNA binding affinity (conc to decrease the fluorescence of the ethidium bromide-DNA complex by 50%); assay type: nucleic-acid assay
[9] = test system: 3LL cell line; assay: spermine levels in 3LL cells after the treatment of 50 uM of Compound; assay type: functional, cell-based; conditions: Mus musculus
How it was run: (§4)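 3LL cells incubated 24 h with derivative, some after 24 h pretreatment with 5 mM DFMO; perchloric acid extracts analyzed for putrescine, spermidine and spermine by ion-pair reversed-phase HPLC with o-phthalaldehyde post-column fluorescence, normalized to protein (Folin); mean ± SD.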

[10] = test system: 3LL cell line; assay: accumulation of compound in 3LL cells was measured with DFMO by HPLC at 50 uM dose; assay type: functional, Mus musculus; how it was run: as §2
[11] = test system: U-251; assay: Compound was tested for accumulation of (50 uM) boronated polyamines in human U251 glioblastoma cells; assay type: functional
How it was run: (§5)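 Rat C6, human U251 glioblastoma or murine B16 melanoma cells exposed 24 h to 50 µM boron-containing derivative, either directly or after 24 h preincubation with 5 mM DFMO; washed cells sonicated in 0.2 N perchloric acid, derivative quantified by ion-pair reversed-phase HPLC with o-phthalaldehyde fluorescence detection, normalized to protein; mean ± SD.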

[12] = test system: 3LL cell line; assay: spermidine levels in 3LL cells after the treatment of 50 uM of Compound; assay type: functional, cell-based; conditions: Mus musculus; how it was run: as §4
[13] = test system: 3LL cell line; assay: accumulation of compound in 3LL cells was measured without DFMO by HPLC at 50 uM dose; assay type: functional, Mus musculus; how it was run: as §2
[14] = test system: 3LL cell line; assay: Effect on the growth of 3LL cells was evaluated using an MTT assay at 72 hour incubation; assay type: functional, cell-based; conditions: Mus musculus
[15] = Compound was tested for accumulation of (50 uM) boronated polyamines in rat C6 glioblastoma cells; assay type: functional; how it was run: as §5
[16] = test system: 3LL cell line; assay: Effect on the growth of 3LL cells was evaluated using an MTT assay at 48 hour incubation; assay type: functional, cell-based; conditions: Mus musculus
[17] = Compound was tested for accumulation of (50 uM) boronated polyamines in murine B16 melanoma cells; assay type: functional; how it was run: as §5
[18] = test system: 3LL cell line; assay: accumulation of compound in 3LL cells was measured without DFMO by HPLC at 1 uM dose; assay type: functional, Mus musculus; how it was run: as §2
[19] = test system: 3LL cell line; assay: accumulation of compound in 3LL cells was measured without DFMO by HPLC at 10 uM dose; assay type: functional, Mus musculus; how it was run: as §2
[20] = test system: CHO; assay: Compound was tested for accumulation in CHO cells by HPLC at 10 uM dose; assay type: functional, Cricetulus griseus; how it was run: as §1
[21] = target: Nucleic Acid; assay: as §3; assay type: nucleic-acid assay, Bos taurus
[22] = test system: 3LL cell line; assay: spermine levels in 3LL cells after the treatment of 1 uM of Compound; assay type: functional, cell-based; conditions: Mus musculus; how it was run: as §4
[23] = test system: 3LL cell line; assay: accumulation of compound in 3LL cells was measured with DFMO by HPLC at 1 uM dose; assay type: functional, Mus musculus; how it was run: as §2
[24] = Compound was tested for accumulation of (50 uM) boronated polyamines in murine B16 melanoma cells ncubated with 5 mM DFMO; assay type: functional; how it was run: as §5
[25] = test system: 3LL cell line; assay: accumulation of compound in 3LL cells was measured with DFMO by HPLC at 10 uM dose; assay type: functional, Mus musculus; how it was run: as §2
[26] = test system: 3LL cell line; assay: spermine levels in 3LL cells after the treatment of 250 uM of Compound; assay type: functional, cell-based; conditions: Mus musculus; how it was run: as §4
[27] = test system: U-251; assay: Compound was tested for accumulation of (50 uM) boronated polyamines in human U251 glioblastoma cells incubated with 5 mM DFMO; assay type: functional; how it was run: as §5
[28] = test system: 3LL cell line; assay: spermidine levels in 3LL cells after the treatment of 250 uM of Compound; assay type: functional, cell-based; conditions: Mus musculus; how it was run: as §4
[29] = test system: CHO; assay: Compound was tested for accumulation in CHO cells by HPLC at 50 uM dose; assay type: functional, Cricetulus griseus; how it was run: as §1
[30] = test system: CHO-MG; assay: Compound was tested for accumulation in CHO-MG cells by HPLC at 50 uM dose; assay type: functional, Cricetulus griseus; how it was run: as §1
[31] = test system: 3LL cell line; assay: putrescine levels in 3LL cells after the treatment of 250 uM of Compound; assay type: functional, cell-based; conditions: Mus musculus; how it was run: as §4
[32] = Compound was tested for accumulation of (50 uM) boronated polyamines in rat C6 glioblastoma cells incubated with 5 mM DFMO; assay type: functional; how it was run: as §5
[33] = test system: 3LL cell line; assay: spermine levels in 3LL cells after the treatment of 10 uM of Compound; assay type: functional, cell-based; conditions: Mus musculus; how it was run: as §4

pIC50 [21]	SMILES	pIC50 [6]	Level (nM (mg of protein)-1) [9]	Activity [10]	Level (nM (mg of protein)-1) [12]	Activity [13] [nmol/mg protein]	pIC50 [14]	pIC50 [16]	Activity [19]	Accumulation [29]	further results
	CC1(C)COB(c2cccc(CN(CCCN)CCCCN)c2)OC1.Cl										Accumulation [1]: 3.71 nM (mg of protein)-1; Activity [2]: 4.52 nM (mg of protein)-1; Accumulation [3]: 5.65 nM (mg of protein)-1; Activity [4]: 3.93 nM (mg of protein)-1
	CC1(C)COB(c2ccc(CN(CCCN)CCCCN)cc2)OC1.Cl	< 5.00	7.4	0.98 nM (mg of protein)-1	8.92	2.6	< 3.00	< 3.00			Activity [5]: 3.46 nM (mg of protein)-1; Accumulation [1]: 3.84 nM (mg of protein)-1; Activity [2]: 3.35 nM (mg of protein)-1; Activity [7]: 1.83 nM (mg of protein)-1; pIC50 [8]: 3.99; Accumulation [11]: 2.12 nM (mg of protein)-1 and 1.79 nM (mg of protein)-1; Accumulation [3]: 5.05 nM (mg of protein)-1; Activity [4]: 2.55 nM (mg of protein)-1; Accumulation [15]: 2.92 nM (mg of protein)-1 and 2.5 nM (mg of protein)-1; Accumulation [17]: 0.92 nM (mg of protein)-1 and 0.45 nM (mg of protein)-1
3.47	Cl.NCCCCNCCCNCc1ccc(F)cc1	6.30					5.64	5.33	12.87 nM (mg of protein)-1		Activity [18]: 5.51 nM (mg of protein)-1; Accumulation [20]: 9.4 nM (mg of protein)-1; Level (nM (mg of protein)-1) [22]: 8.25; Activity [23]: 12.19 nM (mg of protein)-1
2.86	Cl.NCCCCNCc1ccc(B(O)O)cc1	< 4.30	7.52	8.44 nM (mg of protein)-1	1.07	1.32	< 3.00	< 3.00	0.52 nM (mg of protein)-1	5.76 nM (mg of protein)-1	Activity [5]: 1.29 nM (mg of protein)-1; Accumulation [24]: 20.41 nM (mg of protein)-1; Activity [25]: 3.37 nM (mg of protein)-1; Level (nM (mg of protein)-1) [26]: 7.66; Accumulation [27]: 0.22 nM (mg of protein)-1; Level (nM (mg of protein)-1) [28]: 2.28; Activity [7]: 6.73 nM (mg of protein)-1; Accumulation [11]: 0.21 nM (mg of protein)-1; Accumulation [30]: 0.51 nM (mg of protein)-1; Level (nM (mg of protein)-1) [31]: 1.31; Activity [15]: 0.09 nM (mg of protein)-1; Accumulation [32]: 0.41 nM (mg of protein)-1; Accumulation [17]: 5.77 nM (mg of protein)-1
< 2.52	Cl.NCCCCNCc1ccc(F)cc1	< 5.00	11	1.31 nM (mg of protein)-1	0.92	0.55	3.33	3.25		0.9 nM (mg of protein)-1	Accumulation [30]: 0.45 nM (mg of protein)-1
4.43	Cl.NCCCCNCCCNCc1ccc(B(O)O)cc1	< 6.00	7.25	4.18 nM (mg of protein)-1	0.14		3.40	3.08		4.78 nM (mg of protein)-1	Activity [5]: 2.7 nM (mg of protein)-1; Activity [7]: 5.68 nM (mg of protein)-1; Accumulation [11]: 1.65 nM (mg of protein)-1; Drug [13]: 2.01 nM (mg of protein)-1; Activity [15]: 1.63 nM (mg of protein)-1; Accumulation [17]: 4.75 nM (mg of protein)-1 and 9.26 nM (mg of protein)-1
< 1.96	NCCCCN [PUTRESCINE]										
3.51	Cl.NCCCCN(CCCN)Cc1ccccc1	< 4.00		6.92 nM (mg of protein)-1		4.92	< 3.00	< 3.00	2.59 nM (mg of protein)-1		Accumulation [1]: 5.55 nM (mg of protein)-1; Activity [2]: 6.11 nM (mg of protein)-1; Activity [25]: 5.52 nM (mg of protein)-1; Level (nM (mg of protein)-1) [26]: 8.64; Level (nM (mg of protein)-1) [28]: 4.15; Accumulation [3]: 13.64 nM (mg of protein)-1; Activity [4]: 5.46 nM (mg of protein)-1
4.01	NCCCCNCCCN [SPERMIDINE]										
2.51	Cl.NCCCCNCc1ccccc1	< 4.30	5.79	1.03 nM (mg of protein)-1	0.89	0.34	3.22	3.00		0.4 nM (mg of protein)-1	Accumulation [30]: 0.1 nM (mg of protein)-1
3.97	Cl.NCCCCNCCCNCc1ccccc1	4.92					5.03	4.51	9 nM (mg of protein)-1	17.58 nM (mg of protein)-1	Activity [25]: 23.67 nM (mg of protein)-1; Level (nM (mg of protein)-1) [33]: 7.23
